# Legend:
# Assay type in all cases: functional
# Enterobacter cloacae [1] = experiment: Antimicrobial activity against Enterobacter cloacae isolate 1 containing PFGE genetic clone A expressing qnrB2 and beta-lactamase KPC-2 and SHV-12 gene by Etest
# Enterobacter cloacae [2] = experiment: Antimicrobial activity against Enterobacter cloacae isolate 18 containing PFGE genetic clone A expressing qnrB2 and beta-lactamase KPC-2 and SHV-12 gene by Etest
# Enterobacter cloacae [3] = experiment: Antimicrobial activity against Enterobacter cloacae isolate 140 containing PFGE genetic clone A expressing beta-lactamase KPC-2 and SHV-12 gene by Etest
# Enterobacter cloacae [4] = experiment: Antimicrobial activity against Enterobacter cloacae isolate 151 containing PFGE genetic clone A expressing qnrB2 and beta-lactamase KPC-2 gene by Etest
# Enterobacter cloacae [5] = experiment: Antimicrobial activity against Enterobacter cloacae isolate 185 containing PFGE genetic clone A expressing qnrB2 aac(6')-Ib-cr and beta-lactamase KPC-2 and SHV-12 gene by Etest
# Enterobacter cloacae [6] = experiment: Antimicrobial activity against Enterobacter cloacae isolate 293 containing PFGE genetic clone A expressing qnrB2 and beta-lactamase KPC-2 and SHV-12 gene by Etest
# Enterobacter cloacae [7] = experiment: Antimicrobial activity against Enterobacter cloacae isolate 533 containing PFGE genetic clone A expressing qnrB2 and beta-lactamase KPC-2 and SHV-12 gene by Etest
# Enterobacter cloacae [8] = experiment: Antimicrobial activity against Enterobacter cloacae isolate 622 containing PFGE genetic clone A expressing qnrB2 and beta-lactamase KPC-2 and SHV-12 gene by Etest
# Enterobacter cloacae [9] = experiment: Antimicrobial activity against Enterobacter cloacae isolate 625 containing PFGE genetic clone A expressing qnrB2 and beta-lactamase KPC-2 and SHV-12 gene by Etest
# Enterobacter cloacae [10] = experiment: Antimicrobial activity against Enterobacter cloacae isolate 656 containing PFGE genetic clone A expressing beta-lactamase KPC-2 and SHV-12 gene by Etest
# Enterobacter cloacae [11] = experiment: Antimicrobial activity against Enterobacter cloacae isolate 649 containing PFGE genetic clone B expressing qnrB2 and beta-lactamase KPC-2 and SHV-12 gene by Etest
# Enterobacter cloacae [12] = experiment: Antimicrobial activity against Enterobacter cloacae isolate 658 containing PFGE genetic clone B expressing qnrB2 and beta-lactamase KPC-2 and SHV-12 gene by Etest
# Enterobacter cloacae [13] = experiment: Antimicrobial activity against Enterobacter cloacae isolate 781 containing PFGE genetic clone B expressing qnrB2 and beta-lactamase KPC-2 and SHV-12 gene by Etest
# Enterobacter cloacae [14] = experiment: Antimicrobial activity against Enterobacter cloacae isolate 837 containing PFGE genetic clone B expressing qnrB2 and beta-lactamase KPC-2 and SHV-12 gene by Etest
# Enterobacter cloacae [15] = experiment: Antimicrobial activity against Enterobacter cloacae isolate 4469 containing PFGE genetic clone C expressing qnrB2 and beta-lactamase KPC-2 and SHV-12 gene by Etest
# Escherichia coli [16] = experiment: Antimicrobial activity against Escherichia coli T-622 harboring expressing qnrB2 and beta-lactamase KPC-2 and SHV-12 gene by Etest
# How it was run: (§1)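 MIC read by Etest. Strains are E. coli GeneHogs (recA1) transformants. Plasmid DNA from clinical E. cloacae isolates was introduced by electroporation. Transformants were selected on LB agar with 100 μg/ml ampicillin, then PCR-screened for blaKPC, blaSHV and qnr genes.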
# Escherichia coli [17] = experiment: Antimicrobial activity against Escherichia coli T-625 harboring expressing qnrB2 and beta-lactamase KPC-2 and SHV-12 gene by Etest; how it was run: as §1
# Escherichia coli [18] = experiment: Antimicrobial activity against Escherichia coli T-781 harboring expressing qnrB2 and beta-lactamase KPC-2 and SHV-12 gene by Etest; how it was run: as §1
# Escherichia coli [19] = experiment: Antimicrobial activity against Escherichia coli GeneHogs by Etest
# How it was run: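 MIC read by Etest on the plasmid-free electroporation recipient, E. coli GeneHogs (recA1 mutant).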
Compound,MIC (Enterobacter cloacae [1]) [µg/mL],MIC (Enterobacter cloacae [2]) [µg/mL],MIC (Enterobacter cloacae [3]) [µg/mL],MIC (Enterobacter cloacae [4]) [µg/mL],MIC (Enterobacter cloacae [5]) [µg/mL],MIC (Enterobacter cloacae [6]) [µg/mL],MIC (Enterobacter cloacae [7]) [µg/mL],MIC (Enterobacter cloacae [8]) [µg/mL],MIC (Enterobacter cloacae [9]) [µg/mL],MIC (Enterobacter cloacae [10]) [µg/mL],MIC (Enterobacter cloacae [11]) [µg/mL],MIC (Enterobacter cloacae [12]) [µg/mL],MIC (Enterobacter cloacae [13]) [µg/mL],MIC (Enterobacter cloacae [14]) [µg/mL],MIC (Enterobacter cloacae [15]) [µg/mL],MIC (Escherichia coli [16]) [µg/mL],MIC (Escherichia coli [17]) [µg/mL],MIC (Escherichia coli [18]) [µg/mL],MIC (Escherichia coli [19]) [µg/mL]
C[C@@H](O)[C@H]1C(=O)N2C(C(=O)O)=C(S[C@@H]3CN[C@H](C(=O)Nc4cccc(C(=O)O)c4)C3)[C@H](C)[C@H]12,32,4,> 32,> 32,4,> 32,24,32,24,16,16,12,> 32,8,> 32,8,8,12,0.012
NCC[C@H](O)C(=O)N[C@@H]1C[C@H](N)[C@@H](O[C@H]2O[C@H](CN)[C@@H](O)[C@H](O)[C@H]2O)[C@H](O)[C@H]1O[C@H]1O[C@H](CO)[C@@H](O)[C@H](N)[C@H]1O [AMIKACIN],≤ 2,≤ 2,≤ 2,≤ 2,≤ 2,16,≤ 2,≤ 2,≤ 2,≤ 2,≤ 2,≤ 2,≤ 2,32,≤ 2,≤ 2,≤ 2,≤ 2,≤ 2
C[C@H]1[C@H](NC(=O)/C(=N\OC(C)(C)C(=O)O)c2csc(N)n2)C(=O)N1S(=O)(=O)O [AZTREONAM],–,–,–,–,–,–,–,–,–,–,–,–,–,–,–,≥ 64,≥ 64,32,≤ 1
CC(C)(O/N=C(\C(=O)N[C@@H]1C(=O)N2C(C(=O)[O-])=C(C[n+]3ccccc3)CS[C@H]12)c1csc(N)n1)C(=O)O [CEFTAZIDIME],≥ 64,≥ 64,≥ 64,16,≥ 64,≥ 64,≥ 64,≥ 64,≥ 64,≥ 64,≥ 64,≥ 64,≥ 64,≥ 64,≥ 64,32,32,32,≤ 1
C[C@@H](O)[C@H]1C(=O)N2C(C(=O)O)=C(SCCNC=N)C[C@H]12 [IMIPENEM ANHYDROUS],16,8,> 32,12,8,> 32,4,24,16,32,32,> 32,> 32,6,24,4,8,3,0.125
C[C@H]1COc2c(N3CCN(C)CC3)c(F)cc3c(=O)c(C(=O)O)cn1c23.C[C@H]1COc2c(N3CCN(C)CC3)c(F)cc3c(=O)c(C(=O)O)cn1c23.O [LEVOFLOXACIN],0.38,0.5,0.094,0.5,0.5,0.75,0.38,0.5,0.5,0.5,0.75,1,0.5,0.75,0.5,0.023,0.094,0.047,–
C[C@@H](O)[C@H]1C(=O)N2C(C(=O)O)=C(S[C@@H]3CN[C@H](C(=O)N(C)C)C3)[C@H](C)[C@H]12 [MEROPENEM],2,> 32,4,> 32,24,8,2,8,6,6,4,24,> 32,6,8,3,3,2,0.016
CCn1cc(C(=O)O)c(=O)c2ccc(C)nc21 [NALIDIXIC ACID],16,16,4,16,16,16,16,16,16,16,16,16,16,16,16,2,4,2,2
GENTAMICIN,> 16,> 16,> 16,> 16,> 16,> 16,> 16,> 16,> 16,> 16,> 16,> 16,> 16,> 16,> 16,> 16,> 16,> 16,< 1
